Publication PMC7760462 (ACS Central Science, 2020)
≈ marks a conversion by molar mass, not a printed value.

Columns and labels:
MRSA (USA100) = assay: Antimicrobial activity against extracellular bacteria; format: cell-based, methicillin-resistant Staphylococcus aureus; conditions: Staphylococcus aureus, MRSA|USA100, 18 h, read-out: extracellular MIC, MRSA
VRE (ATCC51858) = assay: as above; format: cell-based, vancomycin-resistant enterococci; conditions: Enterococcus, 18 h, read-out: extracellular MIC, VRE
RAW 264.7 macrophages = assay: MTT cell viability assay; format: cell-based; conditions: Mus musculus, RAW264.7, 24 h, read-out: IC50, RAW
[1] = tested on: bacteria exposed to subinhibitory concentrations; assay: Resistance test by serial passage; format: cell-based
S. aureus (ATCC12608) = assay: Characterization of cell wall inhibition by SEM; format: cell-based, Staphylococcus aureus; conditions: S. aureus treated 12 h at drug/bacteria ratio equivalent to MIC determination
Procedure, shortened: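 S. aureus ATCC12608 was treated with the test compound, with PBS, free vancomycin and the unconjugated polypeptide as comparators. Cell wall morphology was then examined by scanning electron microscopy.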

[2] = tested on: kidney of MRSA-infected mice; assay: Kidney histology analysis; format: in vivo, mice (CD1-IGS); conditions: 72 h after infection (Figure 5e)
Procedure, shortened: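 Mice were infected with MRSA USA100 (2 × 10^7 CFU) by tail-vein injection at 0 h. They received intraperitoneal PBS, vancomycin (100 mg/kg), test compound (72 mg/kg) or unconjugated polypeptide (50 mg/kg, molar equivalent) at 24 and 36 h. Mice were sacrificed at 72 h, and kidneys were H&E-stained for granulomatous foci, immune-cell infiltration and tubular necrosis.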

[3] = by previous studies; cited from earlier work

Structure (SMILES): CN[C@H](CC(C)C)C(=O)N[C@H]1C(=O)N[C@@H](CC(N)=O)C(=O)N[C@H]2C(=O)N[C@H]3C(=O)N[C@H](C(=O)N[C@H](C(=O)O)c4cc(O)cc(O)c4-c4cc3ccc4O)[C@H](O)c3ccc(c(Cl)c3)Oc3cc2cc(c3O[C@@H]2O[C@H](CO)[C@@H](O)[C@H](O)[C@H]2O[C@H]2C[C@](C)(N)[C@H](O)[C@H](C)O2)Oc2ccc(cc2Cl)[C@H]1O [Van, vancomycin]
- MIC (MRSA (USA100)): 0.69 µM (≈ 1 µg/mL)
- MIC (VRE (ATCC51858)): 176 µM (≈ 255 µg/mL)
- IC50 (RAW 264.7 macrophages): > 706 µM
- resistance induction, change in MIC ([1]; over/after 20 passages at subinhibitory concentration): tripling
- resistance induction, change in MIC ([1]; within 5 passages at subinhibitory concentration): MIC doubling
- cell wall appearance by SEM (S. aureus (ATCC12608)): damaged bacterial cell wall
- granulomatous foci in kidney (H&E) [2]: almost no granulomatous foci
- serum Cmax [3]: ~50 µg/mL
